# Measured values from ChEMBL document CHEMBL3272249, “Esters of N-tert-butylarterenol. Long-acting new bronchodilators with reduced cardiac effects” (J Med Chem, 1976).
# Assays:
# [1] = test system: Canis familiaris; test: Bronchodilator activity in dog assessed as degree of inhibition of carbachol or histamine-induced bronchoconstriction at 50 to 100 mg/kg, id relative to control; format: functional, Canis lupus familiaris; settings: dose mg/kg 50-100; route intraduodenal
# Procedure, shortened: (§1)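 Anesthetized dogs, trachea cannulated with a nonbreathing valve. Bronchoconstriction induced by iv carbachol (2–4 μg/kg) or histamine diphosphate (20–50 μg/kg) in separate animals, and airway pressure recorded by transducer. Drug stocks were made fresh in distilled water, diluted in saline and kept on ice. Read-out was percent inhibition of control constriction, averaged over at least three dogs per dose at the higher dose. Carbachol and histamine data were combined.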
# [2] = test system: Canis familiaris; test: Cardiotoxicity in spontaneously respiring dog assessed as degree of increase in heart rate at 20 to 100 mg/kg, iv relative to control; format: toxicity, organism-based, Canis lupus familiaris; set-up: dose 20-100 mg/kg, route intravenous; settings: in vivo
# Procedure, shortened: (§2)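 Anesthetized, spontaneously respiring dogs. Heart rate was taken from a lead II EKG, and blood pressure from the right femoral artery by transducer. The increase in heart rate (beats/min) was scored on a graded scale with more than 4 dogs per dose, and its duration was recorded. Drugs were dissolved fresh in distilled water, diluted in physiological saline and kept on ice.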
# [3] = test system: Canis familiaris; test: Bronchodilator activity in dog assessed as degree of inhibition of carbachol or histamine-induced bronchoconstriction at 400 to 800 mg/kg, it relative to control; format: functional, Canis lupus familiaris; settings: dose mg/kg 400-800; route endotracheal; procedure, shortened: as §1
# [4] = test system: Canis familiaris; test: Cardiotoxicity in spontaneously respiring dog assessed as time of increase in heart rate at 20 to 100 mg/kg, iv relative to control; format: toxicity, organism-based, Canis lupus familiaris; set-up: dose 20-100 mg/kg, route intravenous; settings: in vivo; procedure, shortened: as §2
# [5] = test system: Canis familiaris; test: Bronchodilator activity in dog assessed as degree of inhibition of carbachol or histamine-induced bronchoconstriction at 20 to 100 mg/kg, iv relative to control; format: functional, Canis lupus familiaris; settings: dose mg/kg 20-100; procedure, shortened: as §1
# [6] = test system: Canis familiaris; test: Bronchodilator activity in dog assessed as time of inhibition of carbachol or histamine-induced bronchoconstriction at 400 to 800 mg/kg, it relative to control; format: functional, Canis lupus familiaris; settings: dose mg/kg 400-800; route endotracheal
# Procedure, shortened: (§3)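 Dog airway model: anesthetized, cannulated via a nonbreathing valve, with airway pressure changes recorded after iv carbachol (2–4 μg/kg) or histamine diphosphate (20–50 μg/kg) challenge, each agonist in different animals. Compounds were given iv, intraduodenally or intratracheally from fresh aqueous stocks diluted in saline. Duration (h) of inhibition of induced bronchoconstriction was followed, and the two agonist datasets were pooled.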
# [7] = test system: Canis familiaris; test: Bronchodilator activity in dog assessed as time of inhibition of carbachol or histamine-induced bronchoconstriction at 20 to 100 mg/kg, iv relative to control; format: functional, Canis lupus familiaris; settings: dose mg/kg 20-100; procedure, shortened: as §3
# [8] = test system: Canis familiaris; test: Bronchodilator activity in dog assessed as time of inhibition of carbachol or histamine-induced bronchoconstriction at 50 to 100 mg/kg, id relative to control; format: functional, Canis lupus familiaris; settings: dose mg/kg 50-100; route intraduodenal
# Procedure, shortened: (§4)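 Anesthetized dogs with an airway cannula and a nonbreathing valve. Bronchoconstriction was induced by iv carbachol (2–4 μg/kg) or histamine diphosphate (20–50 μg/kg) and read as change in airway pressure by transducer. Each compound was tested against both agonists in different dogs, and the results were combined and averaged. Effect is % inhibition of control constriction, with at least three dogs per dose. Drugs were dissolved fresh in distilled water, diluted in saline and kept on ice.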
# [9] = test system: Canis familiaris; test: Bronchodilator activity in dog assessed as time of inhibition of carbachol or histamine-induced bronchoconstriction at 50 mg/kg, id relative to control; format: functional, Canis lupus familiaris; settings: route intraduodenal; procedure, shortened: as §4
# [10] = test system: Canis familiaris; test: Bronchodilator activity in dog assessed as degree of inhibition of carbachol or histamine-induced bronchoconstriction at 5 mg/kg, iv relative to control; format: functional; settings: Canis lupus familiaris; procedure, shortened: as §1
# [11] = test system: Canis familiaris; test: Bronchodilator activity in dog assessed as time of inhibition of carbachol or histamine-induced bronchoconstriction at 5 mg/kg, iv relative to control; format: functional, Canis lupus familiaris; procedure, shortened: as §4
# [12] = test system: Canis familiaris; test: Bronchodilator activity in dog assessed as degree of inhibition of carbachol or histamine-induced bronchoconstriction at 50 mg/kg, id relative to control; format: functional; settings: Canis lupus familiaris, route intraduodenal; procedure, shortened: as §1
# [13] = test system: Canis familiaris; test: Bronchodilator activity in dog assessed as degree of inhibition of carbachol or histamine-induced bronchoconstriction at 430 to 860 mg/kg, it relative to control; format: functional, Canis lupus familiaris; settings: dose mg/kg 430-860; route endotracheal; procedure, shortened: as §1
# [14] = test system: Canis familiaris; test: Cardiotoxicity in spontaneously respiring dog assessed as degree of increase in heart rate at 200 mg/kg, iv relative to control; format: toxicity, organism-based, Canis lupus familiaris; set-up: dose 200 mg/kg, route intravenous; settings: in vivo; procedure, shortened: as §2
# [15] = test system: Canis familiaris; test: Bronchodilator activity in dog assessed as degree of inhibition of carbachol or histamine-induced bronchoconstriction at 100 to 200 mg/kg, id relative to control; format: functional, Canis lupus familiaris; settings: dose mg/kg 100-200; route intraduodenal; procedure, shortened: as §1
# [16] = test system: Canis familiaris; test: Bronchodilator activity in dog assessed as degree of inhibition of carbachol or histamine-induced bronchoconstriction at 200 mg/kg, iv relative to control; format: functional; settings: Canis lupus familiaris; procedure, shortened: as §1
# [17] = test system: Canis familiaris; test: Bronchodilator activity in dog assessed as time of inhibition of carbachol or histamine-induced bronchoconstriction at 200 mg/kg, iv relative to control; format: functional, Canis lupus familiaris; procedure, shortened: as §3
# [18] = test system: Canis familiaris; test: Cardiotoxicity in spontaneously respiring dog assessed as time of increase in heart rate at 200 mg/kg, iv relative to control; format: toxicity, organism-based, Canis lupus familiaris; set-up: dose 200 mg/kg, route intravenous; settings: in vivo; procedure, shortened: as §2
# [19] = test system: Canis familiaris; test: Bronchodilator activity in dog assessed as time of inhibition of carbachol or histamine-induced bronchoconstriction at 100 to 200 mg/kg, id relative to control; format: functional, Canis lupus familiaris; settings: dose mg/kg 100-200; route intraduodenal; procedure, shortened: as §3
# [20] = test system: Canis familiaris; test: Bronchodilator activity in dog assessed as time of inhibition of carbachol or histamine-induced bronchoconstriction at 430 to 860 mg/kg, it relative to control; format: functional, Canis lupus familiaris; settings: dose mg/kg 430-860; route endotracheal; procedure, shortened: as §4
# [21] = test system: Canis familiaris; test: Cardiotoxicity in spontaneously respiring dog assessed as degree of increase in heart rate at 100 to 200 mg/kg, iv relative to control; format: toxicity, organism-based, Canis lupus familiaris; set-up: dose 100-200 mg/kg, route intravenous; settings: in vivo; procedure, shortened: as §2
# [22] = test system: Canis familiaris; test: Bronchodilator activity in dog assessed as time of inhibition of carbachol or histamine-induced bronchoconstriction at 100 to 200 mg/kg, iv relative to control; format: functional, Canis lupus familiaris; settings: dose mg/kg 100-200; procedure, shortened: as §3
# [23] = test system: Canis familiaris; test: Cardiotoxicity in spontaneously respiring dog assessed as time of increase in heart rate at 100 to 200 mg/kg, iv relative to control; format: toxicity, organism-based, Canis lupus familiaris; set-up: dose 100-200 mg/kg, route intravenous; settings: in vivo; procedure, shortened: as §2
# [24] = test system: Canis familiaris; test: Bronchodilator activity in dog assessed as degree of inhibition of carbachol or histamine-induced bronchoconstriction at 100 to 200 mg/kg, iv relative to control; format: functional, Canis lupus familiaris; settings: dose mg/kg 100-200; procedure, shortened: as §1
smiles,measurement,setting,value
CC(C)(C)NC[C@H](O)c1ccc(OC(=O)C(C)(C)C)c(OC(=O)C(C)(C)C)c1.Cl,inhibition (INH),[1],>70%
same,Activity,[2],20 beats/min
same,inhibition (INH),[3],45%
same,Time,[4],< 2 h
same,inhibition (INH),[5],>70%
same,Time,[6],<2 h
same,Time,[7],3 h
same,Time,[8],3 h
CC(C)(C)NC[C@H](O)c1ccc(OC(=O)C2(C)CC2)c(OC(=O)C2(C)CC2)c1.Cl,Time,[9],2 h
same,inhibition in vivo at 5 mg/kg,[10],45%
same,Time,[11],<1 h
same,inhibition in vivo at 50 mg/kg,[12],45%
CC(C)(C)CC(=O)Oc1ccc([C@@H](O)CNC(C)(C)C)cc1OC(=O)CC(C)(C)C.Cl,inhibition (INH),[13],20%
same,Activity,[14],20%
same,inhibition (INH),[15],45%
same,inhibition in vivo at 200 mg/kg,[16],> 70%
same,Time,[17],>4 h
same,Time,[18],< 1 h
same,Time,[19],<5 h
same,Time,[20],<3 h
CC(C)(C)NC[C@H](O)c1ccc(OC(=O)C2CCCCC2)c(OC(=O)C2CCCCC2)c1.Cl,Activity,[21],20%
same,Time,[22],<5 h
same,Time,[23],< 3 h
same,inhibition (INH),[24],45%
